Laboratory results as given in PMC6350648 (Drug Design, Development and Therapy, 2019).
No end group written: not given here.

How the values were obtained:
MDA-MB-435S cells = experiment: MTT assay; assay type: cell-based, human; settings: MB435s (MDA-MB-435S); peptides in serum-free medium
Summary of the method: (§1)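 For MTT viability, MDA-MB-435S, U251MG, HCT116 and MCF-7 were grown in DMEM, and NCI-H157 and PC-3 in RPMI 1640. All media had 10% FBS and 1% penicillin–streptomycin. Peptides were diluted in serum-free medium. Untreated cells defined 100% viability, and LD50 was the median lethal dose. Values are the mean with standard error from five independent experiments.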

MCF-7 cells [1] = experiment: MTT assay; assay type: cell-based, human; settings: peptides in serum-free medium
Summary of the method: as §1

HCT116 cells = experiment: MTT assay; assay type: cell-based, human; settings: peptides in serum-free medium
Summary of the method: as §1

[2] = tested on: methicillin-resistant S. aureus (MRSA) (NCTC12493); experiment: MIC/MBC broth-dilution assay; assay type: cell-based, Staphylococcus aureus; settings: MHB pH 7.4, 512 to 1 µM twofold, 1% DMSO
Summary of the method: (§2)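 Broth dilution was run in Mueller Hinton Broth, pH 7.4, with peptide at final 512 to 1 µM in twofold steps. Peptide stocks were in DMSO, giving final 1% (v/v) DMSO, also used alone as vehicle control. Controls were culture without peptide for growth and fresh MHB as blank. Positive controls were 5 mg/L vancomycin (S. aureus, MRSA, E. faecalis) and 5 mg/L amphotericin B (C. albicans). Five independent experiments were run.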

PC-3 cells = experiment: MTT assay; assay type: cell-based, human; settings: peptides in serum-free medium
Summary of the method: as §1

[3] = tested on: selected human cancer cell lines; experiment: MTT assay, all cancer cell lines examined; assay type: cell-based; settings: all six cancer cell lines
Summary of the method: as §1

U251MG cells = experiment: MTT assay; assay type: cell-based, human; settings: peptides in serum-free medium
Summary of the method: as §1

[4] = tested on: Candida albicans (NCYC1467); experiment: MIC/MBC broth-dilution assay; assay type: cell-based; settings: C. albicans NCYC1467, MHB pH 7.4, 512 to 1 µM twofold, 1% DMSO
Summary of the method: as §2

[5] = tested on: Staphylococcus aureus (NCTC10788); experiment: MIC/MBC broth-dilution assay; assay type: cell-based; settings: S. aureus NCTC10788, MHB pH 7.4, 512 to 1 µM twofold, 1% DMSO
Summary of the method: as §2

NCI-H157 cells = experiment: MTT assay; assay type: cell-based, human; settings: peptides in serum-free medium
Summary of the method: as §1

horse erythrocytes = experiment: Hemolysis assay; assay type: cell-based; settings: peptides in PBS, 512 to 1 µM, 1% Triton-X100 = 100%
Summary of the method: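 Horse erythrocytes were exposed to peptide in PBS at 512 to 1 µM. Erythrocytes in PBS defined 0% hemolysis and 1% (v/v) Triton X-100 defined 100%. HC50 (µM) was the concentration giving half-maximal hemolysis. Values are the mean with standard error from five independent experiments.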

[6] = tested on: Escherichia coli (NCTC10418); experiment: MIC/MBC broth-dilution assay; assay type: cell-based; settings: E. coli NCTC10418, MHB pH 7.4, 512 to 1 µM twofold, 1% DMSO
Summary of the method: as §2

[7] = tested on: Enterococcus faecalis (NCTC12697); experiment: MIC/MBC broth-dilution assay; assay type: cell-based; settings: E. faecalis NCTC12697, MHB pH 7.4, 512 to 1 µM twofold, 1% DMSO
Summary of the method: as §2

MCF-7 cells [8] = assay type: cell-based, human; settings: MCF-7, 10 µM peptide; 100% = 1% TritonX-100; five replicates

Substance	LD50 of MTT assays (MDA-MB-435S cells) [µM]	LD50 of MTT assays (MCF-7 cells [1]) [µM]	LD50 of MTT assays (HCT116 cells) [µM]	MBC [2] [µM]	MIC [2] [µM]	LD50 of MTT assays (PC-3 cells) [µM]	LD50 (MTT) for all the cell lines examined [3] [µM]	LD50 of MTT assays (U251MG cells) [µM]	MBC [4] [µM]	MIC [4] [µM]	MBC [5] [µM]	MIC [5] [µM]	LD50 of MTT assays (NCI-H157 cells) [µM]	HC50 of hemolysis on erythrocytes (horse erythrocytes) [µM]	MBC [6] [µM]	MIC [6] [µM]	MBC [7] [µM]	MIC [7] [µM]	LDH release (MCF-7 cells [8])
FLSLIPKIISAISALIKHF-NH2 [PSPHa5]	3.553	3.753	4.421	128	64	4.256	< 5	4.059	128	32	2	2	3.614	1.074	> 512	> 512	32	16	–
FLSLIPKAISAISALINHF-NH2 [PSPHa3]	3.994	10.48	11.71	32	32	9.164	–	10.85	4	4	2	2	2.865	9.266	> 512	> 512	32	32	–
FLSLIPKAISAISALANHF-NH2 [PSPHa2]	19.56	26.49	37.4	32	16	35.11	–	36.46	16	8	4	4	35.34	34.86	128	64	64	64	–
FLSLIPAAISAVSALANHF-NH2 [PSPHa, Phylloseptin-PHa]	28.48	24.05	36.64	128	64	37.96	–	34.67	32	32	16	8	37.61	52.17	> 512	> 512	> 512	> 512	not as potent as PSPHa2–5
FLSLIPKAISAVSALANHF-NH2 [PSPHa1]	32.41	45.69	35.16	32	16	32.89	–	33.65	32	16	8	8	41.73	197.7	128	128	32	32	lowest degree of LDH release
FLSLIPKIISAISALINHF-NH2 [PSPHa4]	4.802	15.01	6.779	256	128	9.35	–	9.547	128	32	2	2	2.265	2.766	> 512	> 512	64	32	–
